Assay outcomes deposited in PubChem BioAssay by several laboratories.
Shown are actives, neighbours in structure and some others; about 2% of the full set was active somewhere.
CCR6 antag – CCR6 (human) receptor antagonism; P51684; CHO-K1 CCR6 PathHunter beta-arrestin, luminescence, CCL20-stimulated; AID 493098; inhibition, % at 20 µM; 340,000 tested, 0.49% active;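 active = compounds whose inhibition of the agonist-driven luminescence signal at 20 µM reaches about 50%, limit read from the data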;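 note: cells stimulated with CCL20 at 14 nM final; plate controls were DMSO with CCL20 for no effect and DMSO without agonist for full effect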
CXCR6 inh – inhibitors of human CXCR6 receptor; CHO-K1 PathHunter CXCR6 beta-arrestin, luminescence; inhibition, % at 20 µM; 360,000 tested, 0.36% active; AID 602244; in the data active = inhibition above about 34%, passing the limit was not always enough;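 note: antagonist mode with CXCL16 agonist at 10 nM final; 0% = 10 nM CXCL16 with DMSO and 100% = unstimulated wells without agonist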
Target sequence (O00574 whole entry, looked up): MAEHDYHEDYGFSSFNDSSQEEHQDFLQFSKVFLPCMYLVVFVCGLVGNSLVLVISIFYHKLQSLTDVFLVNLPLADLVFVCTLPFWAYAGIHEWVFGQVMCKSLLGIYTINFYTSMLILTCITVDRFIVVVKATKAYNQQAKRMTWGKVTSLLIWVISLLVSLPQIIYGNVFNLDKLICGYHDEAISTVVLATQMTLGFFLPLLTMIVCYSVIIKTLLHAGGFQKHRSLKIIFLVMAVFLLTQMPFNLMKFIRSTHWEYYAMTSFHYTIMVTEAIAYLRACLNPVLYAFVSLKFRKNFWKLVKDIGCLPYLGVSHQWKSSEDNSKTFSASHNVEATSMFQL
EBI2 block – EBI2 (human) antagonism; P32249; EBI2 beta-arrestin recruitment, luminescence, 7a,25-OHC stimulated; inhibition, % at 5 µM; 360,000 tested, 0.81% active; AID 651636; in the data active = inhibition above about 38%;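 note: enzyme fragment complementation signal reports receptor beta-arrestin coupling in cells; 0% = agonist plus DMSO wells and 100% = wells without agonist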
APJ ag – agonists of human APJ apelin receptor | P35414 | CHO-K1 APJ PathHunter beta-arrestin, luminescence; 0% DMSO wells, 100% apelin | activation, % at 20 µM | 330,000 tested, 0.11% active | AID 2520;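 active = activation more than six SD over the plate average, tested at 20 µM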;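 note: 0% = DMSO alone and 100% = apelin-13 at 10 nM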
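Assay system: CHO-K1 cells stably expressing ProLink-tagged human APJ and arrestin–beta-gal acceptor. Compound dosing: 20 µM single point, 1% DMSO. Times: 16-18 h seeding, 90 min dark compound exposure, 60 min detection. Detection: beta-gal luminescence. Evaluation: APJ–arrestin association signal. Controls: negative DMSO alone, positive Apelin-13 at 10 nM.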
FXN GAA850 act – frataxin GAA850 promoter activation | HEK293 lucGAA850 FXN promoter luciferase reporter, 24 h; percent of 10 µM SAHA response | activation, % at 6 µM | 360,000 tested, 0.56% active | AID 540364;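 active = activation above the average of all compounds screened plus 3 SD, cutoff fixed separately per campaign, cut at about 7.5% in these data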;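 note: 0% = DMSO wells and 100% = 10 µM SAHA wells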
APJ antag – antagonists of human APJ apelin receptor. 330,000 tested, 0.32% active. inhibition, % at 20 µM. P35414. CHO-K1 APJ beta-arrestin complementation, luminescence;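 active = inhibition above about 40% at 20 µM, limit read from the data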;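 note: cells challenged with 10 nM apelin-13 agonist together with compound; plate controls were apelin-13 plus DMSO wells for no effect and DMSO wells lacking apelin-13 for full effect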
GAA30 FXN cntr – counter-screen for GAA850 frataxin promoter activators: GAA30 promoter activation. shares compounds with FXN GAA850 act. HEK293 lucGAA30 FXN promoter luciferase, 24 h; DMSO = 0%, 5 µM ipriflavone = 100%. activation, % at 6 µM. 1,900 tested, 66% active;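 active = mean activation above the mean of solvent-only control wells plus 3 SD, cut at about 22% in these data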;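 note: counterscreen of GAA850 promoter hits where activity marks nonselective or luminescence artifacts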
GAA850 confirm – GAA850 FXN promoter activation confirmation; HEK293 lucGAA850 FXN promoter luciferase reporter, 24 h; 100% = activation by SAHA; activation, % at 6 µM; shares compounds with FXN GAA850 act; 1,900 tested, 86% active; AID 588351;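 active = mean activation above a set limit taken from the primary screen, cut at about 8% in these data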;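 note: 0% = DMSO wells and 100% = 10 µM SAHA wells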
* = called active by the depositor; nt = no result given.

SMILES | CCR6 antag | CXCR6 inh | EBI2 block | APJ ag | FXN GAA850 act | APJ antag | GAA30 FXN cntr | GAA850 confirm
Cc1cc(C)nc(Nc2n[nH]c(-c3ccc(N)cc3)n2)n1 | -12 | -6 | -6 | -2 | 8.2* | -8 | 93* | 34*
COc1ccc(N2CCN(C(=O)c3oc4ccccc4c3C)CC2)cc1 | 1 | 0 | 21 | -1 | 0 | 2 | nt | nt
CCCCOP(=O)(c1ccc(N(C)C)cc1)C(O)c1ccc(N(C)C)cc1 (centres undefined) | 4 | 4 | 2 | -2 | 1 | 17 | nt | nt
COc1ccc(CCNC(=O)c2cc(-c3ccccc3)on2)cc1OC | -4 | -5 | -4 | -5 | 10* | 16 | 62* | 33*
COc1cc2c(cc1OC)-c1cc(NC3CCCCCCC3)nc(=O)n1CC2 | 2 | 8 | -1 | -2 | 8.1* | -20 | 15 | 13*
COc1ccc(C)cc1N(CC(=O)Nc1ccc(S(=O)(=O)N2CCCC2)cc1)S(C)(=O)=O | 0 | -1 | -3 | 4 | 1 | -7 | nt | nt
COc1cc(SC)ccc1C(=O)Nc1ncc(Cl)cc1Cl | 6 | 10 | -1 | 1 | 9.8* | 9 | 119* | 41*
CC(C)CN=Cc1c(O)c([N+](=O)[O-])cc2oc3c(c12)CCCC3 | 36 | 34 | -8 | 1 | 2 | 14 | nt | nt
CC(C)NC(=O)C1(C)CCN1C(=O)c1cccc(F)c1 (centres undefined) | nt | -12 | -2 | nt | -1 | nt | nt | nt
COc1cc(C(=O)N=c2sc3ccccc3n2C)cc(OC)c1OC | -1 | 8 | 14 | -2 | 3 | 4 | nt | nt
Cc1ccc(C(=O)Nc2ccc(S(=O)(=O)N3CCOCC3)cc2)cc1 | 7 | 7 | -2 | -2 | 2 | 3 | nt | nt
Clc1ccccc1Cn1nnc(-c2ccccc2)n1 | 8 | 7 | 6 | -3 | 2 | -3 | nt | nt
CCOc1ccccc1C(=O)Oc1ccc2ccc(=O)oc2c1 | 0 | -6 | -5 | -3 | -1 | 9 | nt | nt
COc1ccc(CNC(=O)CCS(=O)(=O)c2ccc3nc(C)sc3c2)cc1 | nt | -2 | 2 | nt | 0 | nt | nt | nt
CCc1ccc(OCC(=O)NCc2ccco2)c(Br)c1 | 6 | -3 | -3 | -7 | 8.6* | -8 | 76* | 24*
Nc1nc(CSc2ccccc2)nc(N2CCCCC2)n1 | 15 | 15 | 23 | -3 | 7.9* | 18 | 98* | 29*
COc1cc2c(cc1OC)-c1cc(NC3CCCCC3)nc(=O)n1CC2 | 6 | 1 | 1 | 0 | 10* | 10 | 22 | 11*
COc1cc2[nH]c(C(=O)N3CCN(c4ccc(F)cc4)CC3)cc2c(OC)c1OC | 1 | -6 | 6 | -3 | 1 | 0 | nt | nt
O=C1COC(c2ccccc2)=CN1Cc1ccccc1 | 9 | -11 | 2 | -3 | 2 | 18 | nt | nt
Oc1cccc(/C=N/N=C/c2cccc(O)c2O)c1O | 11 | 6 | 14 | 4 | 8.9* | 1 | 37* | 18*
CN1CCN(C(=S)NC(=O)/C=C/c2ccccc2)CC1 | -3 | 4 | 2 | -2 | 1 | 16 | nt | nt
Cc1ccc2c(c1)c1ncnc(N3CCOCC3)c1n2C | 1 | -9 | -1 | 1 | 5 | 20 | nt | nt
Cc1c(Cc2ccccc2)sc(NC(=O)c2ccco2)c1C(N)=O | 17 | 1 | 6 | -4 | 8.8* | 20 | 38* | 11*
CN(C)c1ccc(-c2nnn(Cc3ccccc3Br)n2)cc1 | 20 | 5 | 14 | 1 | 12* | 7 | 70* | 26*
O=C(O)CCN1C(=O)/C(=C/c2ccc(-c3nc4ccccc4s3)o2)SC1=S | 22 | 32 | -1 | -5 | 0 | -6 | nt | nt
COc1ccc(NC(=O)CSCC(=O)Nc2cc(Cl)ccc2N2CCCC2)cc1 | 18 | 5 | 6 | 0 | 8.5* | 15 | 9 | 6
C[C@H](CO)N1C[C@H](C)[C@@H](CN(C)S(=O)(=O)c2cn(C)cn2)Oc2c(NC(=O)Nc3ccc4c(c3)OCO4)cccc2C1=O | 5 | -1 | 1 | -4 | 0 | -6 | nt | nt
